The list is not random: actives were taken first. Their share in the collection is about 2%.
CDK5 inh = inhibitors of human CDK5/p35 kinase | Q00535+Q15078 | Recombinant CDK5/p35, ADP-Glo luminescence, 60 min | inhibition, % at 10 µM | 330,000 tested, 0.01% active;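 active = highest replicate inhibition of at least 50% and at least 75% of replicates reaching 50%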;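 note: plate controls were DMSO neutral control for no effect and GW8510 at 10 µM for full effect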
CAL PDZ FP-1 = inhibitors of human CAL PDZ peptide binding; purified CAL PDZ, TMR-peptide fluorescence polarization, 1 h; inhibition, % at 20 µM; Q9HD26; 330,000 tested, 0.02% active;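 active = highest replicate inhibition of at least 40%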;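 note: plate controls were DMSO neutral control wells for no effect and unlabeled competitor peptide control wells for full effect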
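Assay system – tagged CAL PDZ protein CerCALP, purified · Timing – 1 h at RT · Compound – single point, 20 µM · Measured by – fluorescence polarization from S- and P-plane intensities, G-factor corrected · Evaluation – inhibition from polarization loss · Probe or stimulus – TMR reporter peptide T*-PRC34 · Buffer or medium – pH 7.4 phosphate-saline buffer, reducing agent, detergent, IgG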
Statin myotox sup = protects C2C12 myotubes from simvastatin toxicity; rescue of ATP level, % at 7.49 µM; 330,000 tested, 0.78% active; ATP luminescence, 48 h; scaled: DMSO 0, geranylgeraniol control 100;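 active = mean ATP rescue above about 67%, or every replicate alone reaching that limit, limit read from the data, passing the limit was not always enough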;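 note: myotubes were challenged with 10 µM simvastatin during compound exposure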
CAL PDZ FP-2 = inhibitors of human CAL PDZ peptide binding. inhibition, % at 24.9 µM. Q9HD26. purified CAL PDZ, TMR-peptide fluorescence polarization, 1 h. AID 602252. 300,000 tested, 0.92% active;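 active = mean inhibition of at least 30% with at least half of replicates also reaching 30%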;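 note: 0% = DMSO neutral control and 100% = excess unlabeled competitor peptide PRC23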
dFosB act-1 = enhances mouse delta FosB homodimer DNA binding | P13346 | purified delta FosB, TAMRA-CDK5 oligo fluorescence polarization; percent of positive-control signal above neutral wells | activation, % at 25 µM | 340,000 tested, 0.99% active;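 active = mean activation above about 17%, with every replicate also reaching it, limit read from the data, passing the limit was not always enough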
Target sequence (P13346 whole entry, looked up): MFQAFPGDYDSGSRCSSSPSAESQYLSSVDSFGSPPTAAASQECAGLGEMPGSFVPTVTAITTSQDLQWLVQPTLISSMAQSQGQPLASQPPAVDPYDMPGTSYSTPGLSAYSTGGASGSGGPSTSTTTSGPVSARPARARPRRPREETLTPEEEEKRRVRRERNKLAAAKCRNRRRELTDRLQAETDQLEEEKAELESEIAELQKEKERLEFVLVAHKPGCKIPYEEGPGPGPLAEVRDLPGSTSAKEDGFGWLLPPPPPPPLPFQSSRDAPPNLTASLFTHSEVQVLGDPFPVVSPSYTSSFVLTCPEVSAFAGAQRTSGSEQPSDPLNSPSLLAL
S100A4 inh HTS = inhibitors of human S100A4 binding to myosin IIA peptide. S100A4/TAMRA-MyoIIA peptide fluorescence polarization. inhibition, % at 10.7 µM. 360,000 tested, 0.14% active;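 active = mean inhibition of at least 70% across replicates, with every replicate also reaching that level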
Target sequence (P26447 whole entry, looked up): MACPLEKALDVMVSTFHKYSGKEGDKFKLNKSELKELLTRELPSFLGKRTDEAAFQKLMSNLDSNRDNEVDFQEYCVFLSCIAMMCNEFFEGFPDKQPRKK
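Test system – S100A4 monomer (human) · Compound – single-point compound testing · Schedule – 5 min incubation before reading · Probe or stimulus – TAMRA-labelled myosin IIA heavy-chain peptide probe, 5 nM · Benchmarks – neutral control DMSO, positive control TFP · Medium – Calcium-containing HEPES buffer, pH 7.2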
dFosB act-2 = delta FosB (mouse) homodimer activation; shares compounds with dFosB act-1; purified delta FosB, TAMRA-CDK5 oligo fluorescence polarization; normalised: neutral wells 0, positive control 100; activation, % at 24.9 µM; 2,400 tested, under 10 active; AID 588690;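 active = highest replicate activation at or above 34% and every replicate reaching that threshold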;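 note: higher polarization means more probe DNA bound by delta FosB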
An asterisk follows results filed as active.

COc1cccc(/C=C(/C#N)c2ccc(Cl)cc2)c1OCc1cccc(C(=O)O)c1 was read as CDK5 inh 0, CAL PDZ FP-1 -6, CAL PDZ FP-2 2, dFosB act-1 -13 and S100A4 inh HTS 3.
COc1cccc2sc(N(CCCN(C)C)C(=O)c3ccc(S(=O)(=O)N4CCc5ccccc5C4)cc3)nc12 was read as CDK5 inh -1, CAL PDZ FP-1 -4, CAL PDZ FP-2 -1, dFosB act-1 30*, S100A4 inh HTS -1 and dFosB act-2 1.
For O=c1c2c(O)cc(O)cc2oc2c(O)ccc(O[C@H]3O[C@@H](CO)[C@H](O)[C@@H](O)[C@@H]3O)c12 the results were CDK5 inh 1, CAL PDZ FP-1 -1, Statin myotox sup 2, CAL PDZ FP-2 -4, dFosB act-1 17*, S100A4 inh HTS 0 and dFosB act-2 -1.
`Cc1ccc(NC(=O)Cn2nnc(C(=O)NCCc3ccccc3)c2N)cc1Cl` gave CDK5 inh 0, CAL PDZ FP-1 -3, Statin myotox sup -5, CAL PDZ FP-2 -5, dFosB act-1 19*, S100A4 inh HTS 3 and dFosB act-2 2.
`Nc1nc(NCC(=O)O)nc(NCc2ccccc2)c1[N+](=O)[O-]` gave CDK5 inh -1, CAL PDZ FP-1 -1, Statin myotox sup 1, CAL PDZ FP-2 -8, dFosB act-1 3 and S100A4 inh HTS 0.
`COc1ccc(NS(=O)(=O)c2ccc(O)c(C(=O)OCC(=O)N3CC(C)OC(C)C3)c2)cc1` (stereo not given) gave CDK5 inh -1, CAL PDZ FP-1 0, Statin myotox sup -4 and dFosB act-1 -9.
Screening COc1cccc(NC(=O)Nc2nnc(Cc3ccc(F)cc3)s2)c1 returned CDK5 inh 1, Statin myotox sup -9, CAL PDZ FP-2 -5, dFosB act-1 29*, S100A4 inh HTS -6 and dFosB act-2 -1.
COc1cccc(C2c3c(oc4cc(C)c(C)cc4c3=O)C(=O)N2CCCN(C)C)c1 (stereo not given) was read as CDK5 inh 3, CAL PDZ FP-1 -1, Statin myotox sup -7, dFosB act-1 38* and dFosB act-2 4.
For COc1ccccc1N1CCN(Cc2nc3ccccc3[nH]2)CC1 the results were CDK5 inh -5, CAL PDZ FP-1 -2, Statin myotox sup -1, CAL PDZ FP-2 2, dFosB act-1 -5 and S100A4 inh HTS 1.
CCN(CC)c1ccc(NC(=O)CCCCCN2C(=O)c3ccccc3C2=O)cc1 was read as CDK5 inh 0, CAL PDZ FP-1 0 and dFosB act-1 -2.
Screening COc1ccc(S(=O)(=O)N(C)CC(=O)Nc2ccc3c(c2)OCO3)cc1OC returned CDK5 inh 0, CAL PDZ FP-1 -1, Statin myotox sup -5, CAL PDZ FP-2 -4 and dFosB act-1 -1.
For COCCCNCCCCOc1ccc(Br)cc1Cl the results were CAL PDZ FP-1 -1, Statin myotox sup 7, CAL PDZ FP-2 10, dFosB act-1 -9 and S100A4 inh HTS -3.
COc1ccc(CCn2c(=N)c(C(=O)NC3CCCC3)cc3c(=O)n4ccccc4nc32)cc1 was read as CDK5 inh 0, CAL PDZ FP-1 -5, Statin myotox sup -20, CAL PDZ FP-2 -4, dFosB act-1 -14 and S100A4 inh HTS -3.
CCOC(=O)c1ccc(NC(=O)CC2S/C(=N/N=C3/NC(=O)CS3)NC2=O)cc1 (stereo not given) was read as CDK5 inh 1, CAL PDZ FP-1 0, CAL PDZ FP-2 2, dFosB act-1 23*, S100A4 inh HTS -4 and dFosB act-2 1.
NS(=O)(=O)c1ccc(NC(=O)c2cccc(N3C(=O)c4ccccc4C3=O)c2)cc1 was read as CDK5 inh 2, CAL PDZ FP-1 2, Statin myotox sup 45, CAL PDZ FP-2 20, dFosB act-1 111*, S100A4 inh HTS 21 and dFosB act-2 5.
COc1ccc(NC(=O)Nc2ccccc2F)cc1 was read as CDK5 inh -2, CAL PDZ FP-1 -2, Statin myotox sup -94, CAL PDZ FP-2 0, dFosB act-1 -6 and S100A4 inh HTS -6.

Source: PubChem BioAssay (Broad Institute)
